Test results as given in ChEMBL document CHEMBL3112485, “7-Chloroquinolinotriazoles: synthesis by the azide-alkyne cycloaddition click chemistry, antimalarial activity, cytotoxicity and SAR studies” (Eur J Med Chem, 2014).

Key:
[1] = Selectivity index, ratio of CC50 for human HepG2 cells to IC50 for chloroquine-resistant and mefloquine-sensitive Plasmodium falciparum W2; assay type: functional
[2] = Cytotoxicity against human HepG2 cells after 24 hrs by MTT assay; assay type: cell-based
Plasmodium falciparum = test: Antimalarial activity against chloroquine-resistant and mefloquine-sensitive Plasmodium falciparum W2 infected in human erythrocytes after 48 hrs by HRP2-ELISA; assay type: functional, organism-based; settings: W2, 48 h
How it was run: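 Ring-stage cultures sorbitol-synchronized; RBC suspension at 0.05% parasitemia, 1.5% hematocrit in RPMI with 10% human plasma, exposed to serial compound concentrations 48 h. Background wells harvested at 24 h and subtracted. Freeze-thaw lysis, then anti-HRP2 sandwich ELISA with TMB, absorbance 450 nm. IC50 from sigmoidal dose-response versus drug-free and standard-drug controls; triplicate per concentration, experiments in duplicate.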

Row | Compound | Ratio CC50/IC50 [1] | CC50 at 24 h [2] | IC50 (Plasmodium falciparum; read-out: IC50) | IC50 (Plasmodium falciparum; read-out: pIC50 (converted))
1 | O=C(OCc1cn(-c2ccnc3cc(Cl)ccc23)nn1)c1ccc(C(F)(F)F)cc1 | <9.2 | 1070 µM | > 116 µM | 
2 | CN(C)c1ccc(-c2cn(-c3ccnc4cc(Cl)ccc34)nn2)cc1 | >71.1 | > 2860 µM | 40.3 µM | 39.8 µM
3 | COc1ccc2cc(-c3cn(-c4ccnc5cc(Cl)ccc45)nn3)ccc2c1 | <20 | > 2590 µM | > 129 µM | 
4 | O=C(OCCCc1cn(-c2ccnc3cc(Cl)ccc23)nn1)c1ccccc1 | <9.4 | 1200 µM | > 128 µM | 
5 | COc1c(F)c(F)cc(C(=O)OCc2cn(-c3ccnc4cc(Cl)ccc34)nn2)c1F | <20 | > 2230 µM | > 112 µM | 
6 | OCCCc1cn(-c2ccnc3cc(Cl)ccc23)nn1 | 15.7 | 151 µM | 9.6 µM | 10 µM
7 | CC(C)(C)c1ccc(C(=O)OCCCc2cn(-c3ccnc4cc(Cl)ccc34)nn2)cc1 | <20 | > 2230 µM | > 112 µM | 
8 | Cc1ccc(-c2cn(-c3ccnc4cc(Cl)ccc34)nn2)cc1 | <2.2 | 352 µM | > 156 µM | 
9 | COc1ccc(C(=O)OCCCc2cn(-c3ccnc4cc(Cl)ccc34)nn2)cc1 | <3 | 347 µM | > 113 µM | 
10 | Clc1ccc2c(-n3cc(C4CCCCC4)nn3)ccnc2c1 | <40 | > 3200 µM | > 80 µM | 
11 | O=C(OCCCc1cn(-c2ccnc3cc(Cl)ccc23)nn1)c1ccc(C(F)(F)F)cc1 | <20 | > 2170 µM | > 109 µM | 
12 | OC1CCN(Cc2cn(-c3ccnc4cc(Cl)ccc34)nn2)CC1 | 22.7 | 930 µM | 40.9 µM | 40.7 µM
13 | CC(C)(C)c1ccc(C(=O)OCc2cn(-c3ccnc4cc(Cl)ccc34)nn2)cc1 | <20 | > 2380 µM | > 119 µM | 
14 | Clc1ccc2c(-n3cc(CN4CCOCC4)nn3)ccnc2c1 | <20 | > 3040 µM | > 152 µM | 
15 | Cc1ccc(C(=O)OCCCc2cn(-c3ccnc4cc(Cl)ccc34)nn2)cc1 | <20 | > 2460 µM | > 123 µM | 
16 | COc1ccc(C(=O)OCc2cn(-c3ccnc4cc(Cl)ccc34)nn2)cc1 | <2.4 | 303 µM | > 127 µM | 
17 | CCc1ccccc1C(=O)OCc1cn(-c2ccnc3cc(Cl)ccc23)nn1 | <20 | > 2550 µM | > 128 µM | 
18 | CCN(CC)CCCC(C)Nc1ccnc2cc(Cl)ccc12 (configuration not stated) [CHLOROQUINE] |  | 810 µM |  | 
19 | CN(C)Cc1cn(-c2ccnc3cc(Cl)ccc23)nn1 | 67.5 | 1850 µM | 27.4 µM | 26.9 µM
20 | CC(C)(O)c1cn(-c2ccnc3cc(Cl)ccc23)nn1 | 4.9 | 442 µM | 90.3 µM | 
21 | CCc1ccc(C(=O)OCc2cn(-c3ccnc4cc(Cl)ccc34)nn2)cc1 | <20 | > 2550 µM | > 128 µM | 
22 | CCN(CC)Cc1cn(-c2ccnc3cc(Cl)ccc23)nn1 | <11.2 | 1850 µM | > 166 µM | 
23 | O=C(OCc1cn(-c2ccnc3cc(Cl)ccc23)nn1)c1ccccc1 | <20 | > 2750 µM | > 137 µM | 
24 | Clc1ccc2c(-n3cc(-c4ccccc4)nn3)ccnc2c1 | <7.2 | 574 µM | > 80 µM | 
25 | CCc1ccc(C(=O)OCCCc2cn(-c3ccnc4cc(Cl)ccc34)nn2)cc1 | <21.4 | > 2550 µM | > 119 µM | 
26 | Fc1ccc(-c2cn(-c3ccnc4cc(Cl)ccc34)nn2)cc1 | <20 | > 3090 µM | > 154 µM | 
27 | Clc1ccc2c(-n3cc(CN4CCCCC4)nn3)ccnc2c1 | <7.2 | 1110 µM | > 153 µM | 
28 | O=C(OCc1cn(-c2ccnc3cc(Cl)ccc23)nn1)c1ccc(Cl)cc1 | 21.5 | 484 µM | 22.5 µM | 22.9 µM
